{"source": "ChEMBL document CHEMBL5724801", "about": "“EUbOPEN Chemogenomics Library - Multiplex” (2024)", "key": {"HEK-293T": {"tested_on": "HEK-293T", "experiment": "Multiplex assay against HEK293T", "format": "toxicity, cell-based", "settings": "human", "outline": "(§1)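 Live cells carried four stains from seeding: Hoechst33342, BioTracker Green Microtubule Cytoskeleton Dye, MitoTracker Red and Annexin V Alexa Fluor 680. They were imaged on a CQ1 microscope at 37°C and 5% CO2 after compound addition. Using CellPathfinder machine-learning gating, cells were split into Hoechst high-intensity objects or normal cells, normal cells into healthy, pyknosed or fragmented nuclei, and pyknosed cells into mitotic or apoptotic; tubulin, mitochondrial-mass and membrane-permeability phenotypes are per cents of healthy-nucleus cells.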"}, "U2OS": {"tested_on": "U2OS", "experiment": "Multiplex assay against U2OS", "format": "toxicity, cell-based", "settings": "human", "outline": "as §1"}, "[1]": {"settings": "24 h, 10 µM, compound concentration 10 uM"}, "[2]": {"settings": "48 h, 1 µM, compound concentration 1 uM"}, "[3]": {"settings": "48 h, 10 µM, compound concentration 10 uM"}, "[4]": {"settings": "12 h, 1 µM, compound concentration 1 uM"}, "[5]": {"settings": "12 h, 10 µM, compound concentration 10 uM"}, "[6]": {"settings": "24 h, 1 µM, compound concentration 1 uM"}}, "note": "“And” between values parts separate entries of the source, which are not always exact repeats. Equal values may be shown once."}
{"smiles": "COc1cc2nc(N3CCN(C(=O)COc4c(OC)cccc4C(C)C)CC3)nc(N)c2cc1OC.Cl.Cl", "values": [{"measurement": "Population Apoptotic (%)", "setting": "HEK-293T; [1]", "value": "42% and 51%"}, {"measurement": "Population Fragmented Nuclei (%)", "setting": "HEK-293T; [1]", "value": "14% and 13%"}, {"measurement": "Population Healthy Nuclei (%)", "setting": "HEK-293T; [1]", "value": "64% and 59%"}, {"measurement": "Population Hoechst High Intensity Objects (%)", "setting": "HEK-293T; [1]", "value": "29% and 39%"}, {"measurement": "Population Membrane Permeable-Phenotype (%)", "setting": "HEK-293T; [1]", "value": 2, "unit": "%"}, {"measurement": "Population Mitochondria Different-Phenotype (%)", "setting": "HEK-293T; [1]", "value": "68% and 72%"}, {"measurement": "Population Mitotic Cells (%)", "setting": "HEK-293T; [1]", "value": "57% and 48%"}, {"measurement": "Population Normal (%)", "setting": "HEK-293T; [1]", "value": "70% and 60%"}, {"measurement": "Population Pyknosed Nuclei (%)", "setting": "HEK-293T; [1]", "value": "21% and 27%"}, {"measurement": "Population Tubulin-Different-Phenotype (%)", "setting": "HEK-293T; [1]", "value": "69% and 63%"}, {"measurement": "Total Cell Count", "setting": "HEK-293T; [1]", "value": "498 and 286"}, {"measurement": "Population Apoptotic (%)", "setting": "HEK-293T; [2]", "value": "28% and 11%"}, {"measurement": "Population Fragmented Nuclei (%)", "setting": "HEK-293T; [2]", "value": "16% and 15%"}, {"measurement": "Population Healthy Nuclei (%)", "setting": "HEK-293T; [2]", "value": "76% and 78%"}, {"measurement": "Population Hoechst High Intensity Objects (%)", "setting": "HEK-293T; [2]", "value": "2% and 3%"}, {"measurement": "Population Membrane Permeable-Phenotype (%)", "setting": "HEK-293T; [2]", "value": "1% and 0%"}, {"measurement": "Population Mitochondria Different-Phenotype (%)", "setting": "HEK-293T; [2]", "value": 18, "unit": "%"}, {"measurement": "Population Mitotic Cells (%)", "setting": "HEK-293T; [2]", "value": "71% and 88%"}, {"measurement": "Population Normal (%)", "setting": "HEK-293T; [2]", "value": "97% and 96%"}, {"measurement": "Population Pyknosed Nuclei (%)", "setting": "HEK-293T; [2]", "value": 6, "unit": "%"}, {"measurement": "Population Tubulin-Different-Phenotype (%)", "setting": "HEK-293T; [2]", "value": "11% and 12%"}, {"measurement": "Total Cell Count", "setting": "HEK-293T; [2]", "value": "930 and 737"}, {"measurement": "Population Apoptotic (%)", "setting": "HEK-293T; [3]", "value": "31% and 30%"}, {"measurement": "Population Fragmented Nuclei (%)", "setting": "HEK-293T; [3]", "value": "18% and 17%"}, {"measurement": "Population Healthy Nuclei (%)", "setting": "HEK-293T; [3]", "value": "56% and 59%"}, {"measurement": "Population Hoechst High Intensity Objects (%)", "setting": "HEK-293T; [3]", "value": "41% and 46%"}, {"measurement": "Population Membrane Permeable-Phenotype (%)", "setting": "HEK-293T; [3]", "value": "3% and 1%"}, {"measurement": "Population Mitochondria Different-Phenotype (%)", "setting": "HEK-293T; [3]", "value": "48% and 49%"}, {"measurement": "Population Mitotic Cells (%)", "setting": "HEK-293T; [3]", "value": "68% and 69%"}, {"measurement": "Population Normal (%)", "setting": "HEK-293T; [3]", "value": "58% and 53%"}, {"measurement": "Population Pyknosed Nuclei (%)", "setting": "HEK-293T; [3]", "value": "25% and 23%"}, {"measurement": "Population Tubulin-Different-Phenotype (%)", "setting": "HEK-293T; [3]", "value": "56% and 38%"}, {"measurement": "Total Cell Count", "setting": "HEK-293T; [3]", "value": "660 and 430"}, {"measurement": "Population Apoptotic (%)", "setting": "U2OS; [4]", "value": "67% and 33%"}, {"measurement": "Population Fragmented Nuclei (%)", "setting": "U2OS; [4]", "value": "21% and 10%"}, {"measurement": "Population Healthy Nuclei (%)", "setting": "U2OS; [4]", "value": "66% and 84%"}, {"measurement": "Population Hoechst High Intensity Objects (%)", "setting": "U2OS; [4]", "value": "3% and 2%"}, {"measurement": "Population Membrane Permeable-Phenotype (%)", "setting": "U2OS; [4]", "value": 10, "unit": "%"}, {"measurement": "Population Mitochondria Different-Phenotype (%)", "setting": "U2OS; [4]", "value": "5% and 6%"}, {"measurement": "Population Mitotic Cells (%)", "setting": "U2OS; [4]", "value": "32% and 66%"}, {"measurement": "Population Normal (%)", "setting": "U2OS; [4]", "value": "96% and 97%"}, {"measurement": "Population Pyknosed Nuclei (%)", "setting": "U2OS; [4]", "value": "11% and 4%"}, {"measurement": "Population Tubulin-Different-Phenotype (%)", "setting": "U2OS; [4]", "value": 6, "unit": "%"}, {"measurement": "Total Cell Count", "setting": "U2OS; [4]", "value": "256 and 136"}, {"measurement": "Population Apoptotic (%)", "setting": "U2OS; [5]", "value": "55% and 66%"}, {"measurement": "Population Fragmented Nuclei (%)", "setting": "U2OS; [5]", "value": "30% and 19%"}, {"measurement": "Population Healthy Nuclei (%)", "setting": "U2OS; [5]", "value": "43% and 48%"}, {"measurement": "Population Hoechst High Intensity Objects (%)", "setting": "U2OS; [5]", "value": "3% and 0%"}, {"measurement": "Population Membrane Permeable-Phenotype (%)", "setting": "U2OS; [5]", "value": "60% and 54%"}, {"measurement": "Population Mitochondria Different-Phenotype (%)", "setting": "U2OS; [5]", "value": "55% and 65%"}, {"measurement": "Population Mitotic Cells (%)", "setting": "U2OS; [5]", "value": "44% and 33%"}, {"measurement": "Population Normal (%)", "setting": "U2OS; [5]", "value": "96% and 99%"}, {"measurement": "Population Pyknosed Nuclei (%)", "setting": "U2OS; [5]", "value": "25% and 32%"}, {"measurement": "Population Tubulin-Different-Phenotype (%)", "setting": "U2OS; [5]", "value": "75% and 68%"}, {"measurement": "Total Cell Count", "setting": "U2OS; [5]", "value": "233 and 151"}, {"measurement": "Population Apoptotic (%)", "setting": "U2OS; [6]", "value": "84% and 80%"}, {"measurement": "Population Fragmented Nuclei (%)", "setting": "U2OS; [6]", "value": "21% and 15%"}, {"measurement": "Population Healthy Nuclei (%)", "setting": "U2OS; [6]", "value": "67% and 77%"}, {"measurement": "Population Hoechst High Intensity Objects (%)", "setting": "U2OS; [6]", "value": "3% and 0%"}, {"measurement": "Population Membrane Permeable-Phenotype (%)", "setting": "U2OS; [6]", "value": "6% and 10%"}, {"measurement": "Population Mitochondria Different-Phenotype (%)", "setting": "U2OS; [6]", "value": "8% and 7%"}, {"measurement": "Population Mitotic Cells (%)", "setting": "U2OS; [6]", "value": "15% and 20%"}, {"measurement": "Population Normal (%)", "setting": "U2OS; [6]", "value": "96% and 99%"}, {"measurement": "Population Pyknosed Nuclei (%)", "setting": "U2OS; [6]", "value": "11% and 6%"}, {"measurement": "Population Tubulin-Different-Phenotype (%)", "setting": "U2OS; [6]", "value": "4% and 5%"}, {"measurement": "Total Cell Count", "setting": "U2OS; [6]", "value": "297 and 154"}, {"measurement": "Population Apoptotic (%)", "setting": "U2OS; [1]", "value": "76% and 87%"}, {"measurement": "Population Fragmented Nuclei (%)", "setting": "U2OS; [1]", "value": "30% and 20%"}, {"measurement": "Population Healthy Nuclei (%)", "setting": "U2OS; [1]", "value": "36% and 40%"}, {"measurement": "Population Hoechst High Intensity Objects (%)", "setting": "U2OS; [1]", "value": "9% and 12%"}, {"measurement": "Population Membrane Permeable-Phenotype (%)", "setting": "U2OS; [1]", "value": "40% and 49%"}, {"measurement": "Population Mitochondria Different-Phenotype (%)", "setting": "U2OS; [1]", "value": "49% and 50%"}, {"measurement": "Population Mitotic Cells (%)", "setting": "U2OS; [1]", "value": "24% and 12%"}, {"measurement": "Population Normal (%)", "setting": "U2OS; [1]", "value": "90% and 87%"}, {"measurement": "Population Pyknosed Nuclei (%)", "setting": "U2OS; [1]", "value": "33% and 39%"}, {"measurement": "Population Tubulin-Different-Phenotype (%)", "setting": "U2OS; [1]", "value": "50% and 60%"}, {"measurement": "Total Cell Count", "setting": "U2OS; [1]", "value": "246 and 185"}, {"measurement": "Population Apoptotic (%)", "setting": "U2OS; [2]", "value": "83% and 75%"}, {"measurement": "Population Fragmented Nuclei (%)", "setting": "U2OS; [2]", "value": "20% and 16%"}, {"measurement": "Population Healthy Nuclei (%)", "setting": "U2OS; [2]", "value": "70% and 72%"}, {"measurement": "Population Hoechst High Intensity Objects (%)", "setting": "U2OS; [2]", "value": "2% and 3%"}, {"measurement": "Population Membrane Permeable-Phenotype (%)", "setting": "U2OS; [2]", "value": "6% and 7%"}, {"measurement": "Population Mitochondria Different-Phenotype (%)", "setting": "U2OS; [2]", "value": 6, "unit": "%"}, {"measurement": "Population Mitotic Cells (%)", "setting": "U2OS; [2]", "value": "16% and 25%"}, {"measurement": "Population Normal (%)", "setting": "U2OS; [2]", "value": "97% and 96%"}, {"measurement": "Population Pyknosed Nuclei (%)", "setting": "U2OS; [2]", "value": "8% and 11%"}, {"measurement": "Population Tubulin-Different-Phenotype (%)", "setting": "U2OS; [2]", "value": "4% and 6%"}, {"measurement": "Total Cell Count", "setting": "U2OS; [2]", "value": "441 and 225"}, {"measurement": "Population Apoptotic (%)", "setting": "U2OS; [3]", "value": "88% and 93%"}, {"measurement": "Population Fragmented Nuclei (%)", "setting": "U2OS; [3]", "value": "40% and 24%"}, {"measurement": "Population Healthy Nuclei (%)", "setting": "U2OS; [3]", "value": "21% and 23%"}, {"measurement": "Population Hoechst High Intensity Objects (%)", "setting": "U2OS; [3]", "value": "31% and 32%"}, {"measurement": "Population Membrane Permeable-Phenotype (%)", "setting": "U2OS; [3]", "value": "13% and 27%"}, {"measurement": "Population Mitochondria Different-Phenotype (%)", "setting": "U2OS; [3]", "value": "30% and 10%"}, {"measurement": "Population Mitotic Cells (%)", "setting": "U2OS; [3]", "value": "11% and 6%"}, {"measurement": "Population Normal (%)", "setting": "U2OS; [3]", "value": "68% and 67%"}, {"measurement": "Population Pyknosed Nuclei (%)", "setting": "U2OS; [3]", "value": "38% and 51%"}, {"measurement": "Population Tubulin-Different-Phenotype (%)", "setting": "U2OS; [3]", "value": "13% and 24%"}, {"measurement": "Total Cell Count", "setting": "U2OS; [3]", "value": "296 and 180"}]}
